Test results: ChEMBL document CHEMBL1833790, “N-(2-{3-[3,5-bis(trifluoromethyl)phenyl]ureido}ethyl)-glycyrrhetinamide (6b): a novel anticancer glycyrrhetinic acid derivative that targets the proteasome and displays anti-kinase activity” (J Med Chem, 2011)
Active and inactive are the calls of the source. No cut-off for these calls is given here.

Experiments:
[1] = biological target: T1, Peroxisome proliferator-activated receptor gamma (Homo sapiens) (UniProt P37231); assay: Inhibition of PPARgamma activity in human U373 cells at 50 uM after 6 hrs by spectrophotometric analysis relative to control; format: cell-based; details: U-373MG ATCC
T1 sequence (whole entry): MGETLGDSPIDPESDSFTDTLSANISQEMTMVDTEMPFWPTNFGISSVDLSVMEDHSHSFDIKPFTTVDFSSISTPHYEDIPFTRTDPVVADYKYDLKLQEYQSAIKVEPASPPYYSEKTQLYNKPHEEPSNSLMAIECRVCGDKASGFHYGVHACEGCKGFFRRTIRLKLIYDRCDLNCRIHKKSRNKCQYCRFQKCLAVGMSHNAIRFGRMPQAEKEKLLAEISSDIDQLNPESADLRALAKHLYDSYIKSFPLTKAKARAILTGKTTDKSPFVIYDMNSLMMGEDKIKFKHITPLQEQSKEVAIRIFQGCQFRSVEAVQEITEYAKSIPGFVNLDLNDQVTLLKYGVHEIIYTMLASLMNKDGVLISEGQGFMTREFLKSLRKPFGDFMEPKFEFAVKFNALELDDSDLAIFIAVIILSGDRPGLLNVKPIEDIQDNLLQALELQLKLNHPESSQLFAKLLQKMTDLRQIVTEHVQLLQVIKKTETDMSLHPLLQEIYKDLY
Outline: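 Human U373 glioblastoma cells exposed to compound for 6 h, then detached with trypsin. Nuclear extracts prepared by hypotonic lysis with Nonidet P-40 and extraction buffer with protease inhibitor, clarified at 14 000 g, 4 °C. Extracts bound overnight at 4 °C in a PPAR-γ transcription factor ELISA kit, with primary antibody then HRP anti-rabbit. Absorbance read at 450 nm; triplicates, mean ± SD versus control.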

[2] = test system: U-373MG ATCC; assay: Activation of chymotrypsin-like activity of 20S proteasome in human U373 cells at 50 uM after 2 days by bioluminescence assay; format: cell-based
Outline: (§1)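 Chymotrypsin-like site, substrate Suc-LLVY-Glo. U373 cells were seeded at 5000 cells/mL for 48 h and exposed two days. After a PBS wash and 0.025% digitonin permeabilisation, Proteasome-Glo reagent was added. Bioluminescence was read after 10 min dark incubation. Triplicates, normalised by a concurrent MTT viability assay run in identical conditions.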

[3] = test system: U-373MG ATCC; assay: Inhibition of trypsin-like activity of 20S proteasome in human U373 cells at 50 uM after 2 days by bioluminescence assay; format: cell-based
Outline: (§2)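 U373 GBM cells seeded at 5000 cells/mL and grown 48 h, then treated for two days. Cells washed in PBS and permeabilised with 0.025% digitonin. Proteasome-Glo reagent added with Suc-LLVY-Glo (chymotrypsin-like), Z-LRR-Glo (trypsin-like) or Z-nLPnLD-Glo (caspase-like) substrate. Luminescence read after 10 min in the dark and normalised to a parallel MTT viability assay; triplicates. MG-132 at 0.5 μM used as reference.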

[4] = test system: U-373MG ATCC; assay: Activation of caspase-like activity of 20S proteasome in human U373 cells at 50 uM after 2 days by bioluminescence assay; format: cell-based
Outline: (§3)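 Caspase-like site, substrate Z-nLPnLD-Glo. U373 cells were plated at 5000 cells/mL for 48 h, then treated two days. Cells were PBS-washed and permeabilised with 0.025% digitonin before Proteasome-Glo reagent was added. Luminescence was read after 10 min in the dark. Triplicates, normalised to a parallel MTT viability assay under identical conditions.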

[5] = Chemical stability of the compound in MEM cell culture medium after 7 days by HPLC analysis; format: physicochemical; details: read-out: Stability
Outline: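 Compound incubated in MEM culture medium at 37 °C for 7 days, then analysed by HPLC on RX-C8 (5 μm) column with MeOH–water 90:10 (0.1% TFA), diode-array detection. Expressed as % of incubated compound recovered.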

[6] = test system: A549; assay: Growth inhibition in apoptosis-resistant human A549 after 3 days by MTT assay; format: functional; details: A549, 72 h
Outline: (§4)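 Cells grown in RPMI with 10% heat-inactivated FCS, 4 mM glutamine, gentamicin and penicillin–streptomycin. Drug exposure 3 days, growth read by MTT colorimetric assay. Nine concentrations from 0.01 to 100 μM in semilog steps, six replicates each; IC50 derived per cell line.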

[7] = test system: SK-MEL-28; assay: Growth inhibition in apoptosis-resistant human SK-MEL-28 after 3 days by MTT assay; format: functional; details: SK-MEL-28, 72 h; outline: as §4
[8] = test system: T98G; assay: Growth inhibition in apoptosis-resistant human T98G after 3 days by MTT assay; format: functional; details: 72 h; outline: as §4
[9] = Growth inhibition in apoptosis-resistant human U373 after 3 days by MTT assay; format: functional, U-373MG ATCC; details: U373 MG, 72 h; outline: as §4
[10] = test system: Hs 683; assay: Growth inhibition in apoptosis-sensitive human Hs683 after 3 days by MTT assay; format: functional; details: Hs 683, 72 h; outline: as §4
[11] = test system: PC-3; assay: Growth inhibition in apoptosis-sensitive human PC3 after 3 days by MTT assay; format: functional; details: PC-3, 72 h; outline: as §4
[12] = test system: MCF7; assay: Growth inhibition in apoptosis-sensitive human MCF7 after 3 days by MTT assay; format: functional; details: MCF7, 72 h; outline: as §4
[13] = test system: B16-F10; assay: Growth inhibition in mouse B16F10 after 3 days by MTT assay; format: functional; details: B16-F10, 72 h; outline: as §4
[14] = test system: U-373MG ATCC; assay: Activation of chymotrypsin-like activity of 20S proteasome in human U373 cells at 90 uM after 2 days by bioluminescence assay; format: cell-based; outline: as §1
[15] = test system: U-373MG ATCC; assay: Inhibition of trypsin-like activity of 20S proteasome in human U373 cells at 90 uM after 2 days by bioluminescence assay; format: cell-based; outline: as §2
[16] = test system: U-373MG ATCC; assay: Activation of caspase-like activity of 20S proteasome in human U373 cells at 90 uM after 2 days by bioluminescence assay; format: cell-based; outline: as §3
[17] = Cell cycle arrest in human U373 cells assessed as accumulation of cells in G1 phase at 80 uM after 48 to 72 hrs by TUNEL-based flow cytometric analysis; format: functional; details: U-373MG ATCC
Outline: (§5)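 A549 NSCLC and U373 GBM cells were treated 48 or 72 h and analysed with the APO AF kit. TUNEL labelling ran 1 h at 37 °C, followed by propidium iodide (5 μg/mL) with RNase. Apoptotic fraction and % cells in G1 were measured by flow cytometry. Kit negative/positive controls and 1 μM narciclasine-treated PC-3 cells served as controls.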

[18] = test system: A549; assay: Cell cycle arrest in human A549 cells assessed as accumulation of cells in G1 phase at 100 uM after 48 to 72 hrs by TUNEL-based flow cytometric analysis; format: functional; outline: as §5
[19] = biological target: T1, Peroxisome proliferator-activated receptor gamma (Homo sapiens); assay: Activation of PPARgamma activity in human U373 cells at 90 uM after 6 hrs by spectrophotometric analysis relative to control; details: U-373MG ATCC

Row | Structure (SMILES) | inhibition [1] | Activity [2] | inhibition [3] | Activity [4] | remaining at 168 h [5] | GI50 [6] | GI50 [7] | GI50 [8] | GI50 [9] | GI50 [10] | GI50 [11] | GI50 [12] | GI50 [13] | Activity [14] | inhibition [15] | Activity [16] | Activity [17] | Activity [18] | Activity [19]
1 | CC1(C)[C@@H](O)CC[C@]2(C)[C@H]3C(=O)C=C4[C@@H]5C[C@@](C)(C(=O)NCc6ccc(C(F)(F)F)cc6)CC[C@]5(C)CC[C@@]4(C)[C@]3(C)CC[C@@H]12 | Active | Active | Active | Active | 95% | 37 µM | 65 µM | 67 µM | 44 µM | 49 µM | 35 µM | 29 µM | 39 µM |  |  |  |  |  | 
2 | CC1(C)[C@@H](O)CC[C@]2(C)[C@H]3C(=O)C=C4[C@@H]5C[C@@](C)(C(=O)O)CC[C@]5(C)CC[C@@]4(C)[C@]3(C)CC[C@@H]12 [ENOXOLONE] |  |  |  |  | 98% | > 100 µM | 92 µM | 85 µM | 83 µM | 84 µM | 80 µM | 76 µM | 37 µM | Active | Active | Active | inactive | inactive | Active
